Assay outcomes from PubChem BioAssay.
Hits are enriched below; roughly 1.7% of the tested compounds scored in any of these assays.
CAL PDZ FP-1 = blocks peptide binding to human CAL PDZ domain | purified CAL PDZ, TMR-peptide fluorescence polarization, 1 h | inhibition, % at 20 µM | AID 504414 | Q9HD26 | 0.02% of 330,000 active;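 active = highest replicate inhibition of at least 40%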;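 also: plate controls were DMSO neutral control wells for no effect and unlabeled competitor peptide control wells for full effect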
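Material: tagged CAL PDZ protein CerCALP, purified; buffer or medium: sodium phosphate/NaCl buffer pH 7.4 with TCEP, IgG, Thesit; also added: fluorescent TMR peptide probe; schedule: 1 h incubation at room temperature before polarization reading; technique: fluorescence polarization from S- and P-plane intensities, G-factor corrected; control set: unlabelled peptide and DMSO controls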
AI-2 QS mod = modulates the Vibrio harveyi AI-2 quorum sensing system | Vibrio harveyi JMH597 AI-2 luminescence/OD600 ratio, 9 h; active compounds read low; strain lacks LuxN and CqsS sensors; 0 = neutral-control median | activity change, % at 7.5 µM | 0.4% of 300,000 active | AID 2094; in the data active = activity change below about -75%, passing the limit was not always enough;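 also: luminescence divided by OD600 gain over 9 h not by final OD600 alone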
CAL PDZ FP-2 = inhibitors of human CAL PDZ peptide binding; 0.92% of 300,000 active; AID 602252; inhibition, % at 24.9 µM; purified CAL PDZ, TMR-peptide fluorescence polarization, 1 h;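 active = mean inhibition of at least 30% with at least half of replicates also reaching 30%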;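 also: 0% = DMSO neutral control and 100% = excess unlabeled competitor peptide PRC23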
ARNT-TACC3 inh = disrupts binding between human ARNT and TACC3; inhibition, % at 9.99 µM; 0.66% of 390,000 active; AlphaScreen His-ARNT PAS-B/GST-TACC3 binding, luminescence; TACC3 fragment carries E629A point mutation; AID 623870; Q9Y6A5;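 active = mean inhibition of replicates at least 50% and at least half of replicates each reaching 50%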;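 also: 0% = complete ARNT plus TACC3 wells and 100% = ARNT alone without TACC3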
Rce1 inhib = yeast Ras-converting enzyme inhibition; Q03530; yeast membranes, quenched prenylated peptide cleavage fluorescence; calls only; 0.27% of 290,000 active; AID 2563;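 active = fall in fluorescence gain of 50% or more versus controls, with final raw signal at or below 3038400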;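 also: plate controls were neutral control wells for no effect and wells lacking membranes for full effect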
Target sequence (Q03530 whole entry, looked up): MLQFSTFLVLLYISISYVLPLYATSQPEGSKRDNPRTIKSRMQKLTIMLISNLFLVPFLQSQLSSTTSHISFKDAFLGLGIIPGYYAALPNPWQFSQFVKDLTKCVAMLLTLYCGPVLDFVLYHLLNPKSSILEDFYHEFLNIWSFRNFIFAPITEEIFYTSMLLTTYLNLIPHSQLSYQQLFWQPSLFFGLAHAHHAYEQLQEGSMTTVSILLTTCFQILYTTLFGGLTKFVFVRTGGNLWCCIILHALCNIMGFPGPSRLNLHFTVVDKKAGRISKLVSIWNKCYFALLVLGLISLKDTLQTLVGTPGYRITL
Active calls of the source: *.

`O=C(CNC(=O)c1ccc(Br)o1)NNC(=O)c1ccccc1F` gave CAL PDZ FP-1 -0.5, AI-2 QS mod 22.4, CAL PDZ FP-2 -3.4, ARNT-TACC3 inh -0.1 and Rce1 inhib inactive.
`CC(C)Oc1cccc(C(=O)C2CCCN(C(=O)CCn3cnnn3)C2)c1` (centres undefined) gave CAL PDZ FP-1 -0.7, AI-2 QS mod 14.0, CAL PDZ FP-2 77.3*, ARNT-TACC3 inh 1.4 and Rce1 inhib inactive.
COC(=O)Cc1ccc(NC(=S)Nc2cccc(C)n2)cc1 was read as CAL PDZ FP-1 -1.5, AI-2 QS mod 30.1, CAL PDZ FP-2 53.2*, ARNT-TACC3 inh 2.0 and Rce1 inhib inactive.
`Cc1ccc2sc(C)[n+](CCCS(=O)(=O)[O-])c2c1` gave CAL PDZ FP-1 -2.9, AI-2 QS mod 10.8, CAL PDZ FP-2 -7.2 and ARNT-TACC3 inh 2.1.
For CC(NC(=O)c1ccc(OC2CCN(Cc3ccccn3)CC2)cc1)c1ccccc1 (centres undefined) the results were CAL PDZ FP-1 -1.3, AI-2 QS mod 11.4, CAL PDZ FP-2 1.4, ARNT-TACC3 inh -4.8 and Rce1 inhib inactive.
`Cc1nnc2sc(SCc3ccc(Cl)cc3)nn2c1=O` gave CAL PDZ FP-1 -1.0, AI-2 QS mod 19.7, CAL PDZ FP-2 -1.6, ARNT-TACC3 inh 0.0 and Rce1 inhib inactive.
Screening CC(C)S(=O)(=O)c1cnc(-c2ccccn2)nc1N returned CAL PDZ FP-1 -0.8, AI-2 QS mod 11.0, CAL PDZ FP-2 -2.4, ARNT-TACC3 inh 74.2* and Rce1 inhib inactive.
`CC(Sc1nncs1)C(=O)Nc1ccc(S(=O)(=O)Nc2ncccn2)cc1` (centres undefined) gave CAL PDZ FP-1 -1.0, CAL PDZ FP-2 -3.9 and ARNT-TACC3 inh 47.7*.
For Cc1ccc(OCC(=O)Nc2ccc(S(=O)(=O)N3CCOCC3)cc2)c(Br)c1 the results were CAL PDZ FP-1 -3.1, AI-2 QS mod 16.9, CAL PDZ FP-2 -2.7, ARNT-TACC3 inh 1.6 and Rce1 inhib active.
`COc1cc(OC)c(NC(=O)c2ccc(F)cc2)cc1Cl` gave CAL PDZ FP-1 -0.2, AI-2 QS mod 11.2, CAL PDZ FP-2 -3.2, ARNT-TACC3 inh 21.6 and Rce1 inhib inactive.
Screening COC(=O)Cc1[nH]n(-c2nc3ccccc3s2)c(=O)c1C(C)=O returned CAL PDZ FP-1 -0.3, AI-2 QS mod 21.0, CAL PDZ FP-2 0.1, ARNT-TACC3 inh 10.2 and Rce1 inhib inactive.
For CCN(C(=O)CN1C(=O)/C(=C/c2ccccc2F)SC1=S)C1CCS(=O)(=O)C1 (centres undefined) the results were CAL PDZ FP-1 0.1, AI-2 QS mod 8.2, CAL PDZ FP-2 75.3*, ARNT-TACC3 inh -3.0 and Rce1 inhib inactive.
For CCOC(=O)C1CCN(Cc2ccc(O)c(OC)c2)CC1 the results were CAL PDZ FP-1 -0.2, AI-2 QS mod 49.6, CAL PDZ FP-2 0.0, ARNT-TACC3 inh -0.4 and Rce1 inhib inactive.
For COc1ccc(CCNC(=O)C23CCC(C)(C(=O)C2Br)C3(C)C)cc1OC (centres undefined) the results were CAL PDZ FP-1 0.2, AI-2 QS mod -1.8, CAL PDZ FP-2 -0.9, ARNT-TACC3 inh 49.3* and Rce1 inhib inactive.
Screening CCOC(=O)Cc1csc(NC(=O)/C=C/c2ccc(OC)cc2)n1 returned CAL PDZ FP-1 -2.5, AI-2 QS mod 26.5, CAL PDZ FP-2 32.4*, ARNT-TACC3 inh -2.6 and Rce1 inhib inactive.
Screening CC(=O)C1=NOC(CNC(=O)c2c(-c3ccccc3Cl)noc2C)C1 (centres undefined) returned CAL PDZ FP-1 -0.5, AI-2 QS mod 5.1, CAL PDZ FP-2 44.8*, ARNT-TACC3 inh -4.1 and Rce1 inhib inactive.
Oc1c(Br)cc(Br)cc1CNc1cccc2cccnc12 was read as CAL PDZ FP-1 0.7, AI-2 QS mod 54.3, ARNT-TACC3 inh 113.3* and Rce1 inhib inactive.
`Cc1cccc(C(=O)N2CCCC(c3nc(-c4ccc(F)cc4)no3)C2)c1` (centres undefined) gave CAL PDZ FP-1 -0.3, AI-2 QS mod 5.0, CAL PDZ FP-2 -8.0, ARNT-TACC3 inh -7.0 and Rce1 inhib inactive.
`O=C(O)c1cccnc1Sc1ccccc1` gave CAL PDZ FP-1 0.6, AI-2 QS mod -16.3, CAL PDZ FP-2 -0.1, ARNT-TACC3 inh -7.6 and Rce1 inhib inactive.
N#C/C(=C\c1c(N2CCCCC2)nc2ccccn2c1=O)S(=O)(=O)c1ccccc1 was read as CAL PDZ FP-1 -6.2, AI-2 QS mod 52.3, CAL PDZ FP-2 54.6*, ARNT-TACC3 inh 10.8 and Rce1 inhib inactive.
